In data set [1] the test system is Rattus norvegicus. Nature of the data set: Evaluated for the distribution of radioactivity in tissues of female Fischer rats kidneys after 60 minutes intravenous administration; dose/g, range 4.62-5.60. Format: ADME, organism-based, Kidney. The note with it: in vivo, 1 h.
Data set [2] deals with Rattus norvegicus. In words: Evaluated for the distribution of radioactivity in tissues of female Fischer rats liver after 60 minutes intravenous administration; dose/g, range 0.73-1.19. Format: ADME, organism-based. The note with it: in vivo, 1 h. In outline: (§1)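 Female Fischer 344 rats (10-12 weeks, 170-200 g), fed ad libitum, got a single iv tail-vein injection under ether anaesthesia of the 125I-labelled cation (2.85-8.38 μCi). The tracer was dissolved in Me2SO, diluted with saline to 1% Me2SO and filtered. At the set times rats were killed by cervical fracture and blood taken by cardiac puncture. Organs were rinsed, blotted, weighed and gamma-counted against injectate standards. Results are %dose/g, mean and range, n=5. Thyroid weight was taken as 7.5 mg/100 g body weight.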

In data set [3] the test system is Rattus norvegicus. In words: Evaluated for the distribution of radioactivity in tissues of female Fischer rats kidneys after 5 minutes intravenous administration; dose/g, range 14.4-20.1. It counts as ADME, organism-based, Kidney. The note with it: in vivo.
Data set [4] concerns Rattus norvegicus. Nature of the data set: Evaluated for the distribution of radioactivity in tissues of female Fischer rats blood after 60 minutes intravenous administration; dose/g, range 0.13-0.15. It counts as ADME, organism-based. The note with it: in vivo, 1 h.
Data set [5] relates to Rattus norvegicus. Nature of the data set: Evaluated for the distribution of radioactivity in tissues of female Fischer rats lungs after 5 minutes intravenous administration; dose/g, range 0.96-1.35. The note with it: in vivo. Format: ADME, organism-based, Lung. The essentials:
as §1

The subject of data set [6] is Rattus norvegicus. In words: Evaluated for the distribution of radioactivity in tissues of female Fischer rats lungs after 60 minutes intravenous administration; dose/g, range 0.81-1.13. It counts as ADME, organism-based, Lung. The note with it: in vivo, 1 h. The essentials: as §1
The subject of data set [7] is Rattus norvegicus. Nature of the data set: Evaluated for the distribution of radioactivity in tissues of female Fischer rats blood after 30 minutes intravenous administration; dose/g, range 0.19-0.24. It counts as ADME, organism-based. Particulars: in vivo, 0.5 h.
The subject of data set [8] is Rattus norvegicus. In words: Evaluated for the distribution of radioactivity in tissues of female Fischer rats thyroid after 30 minutes intravenous administration; dose/g, range 19-24. It counts as ADME, organism-based, Thyroid gland. Particulars: in vivo, 0.5 h. The essentials: as §1
The subject of data set [9] is Rattus norvegicus. Nature of the data set: Evaluated for the distribution of radioactivity in tissues of female Fischer rats thyroid after 5 minutes intravenous administration; dose/g, range 13-18. The note with it: in vivo. Format: ADME, organism-based, Thyroid gland. In outline: as §1
Data set [10] has as its system Rattus norvegicus. Nature of the data set: Evaluated for the distribution of radioactivity in tissues of female Fischer rats blood after 5 minutes intravenous administration; dose/g, range 0.40-0.45. Format: ADME, organism-based. The note with it: in vivo.
Data set [11] relates to Rattus norvegicus. Nature of the data set: Evaluated for the distribution of radioactivity in tissues of female Fischer rats kidneys after 30 minutes intravenous administration; dose/g, range 7.21-7.95. The note with it: in vivo, 0.5 h. It counts as ADME, organism-based, Kidney.
Data set [12] deals with Rattus norvegicus. Nature of the data set: Evaluated for the distribution of radioactivity in tissues of female Fischer rats thyroid after 60 minutes intravenous administration; dose/g, range 35-53. Format: ADME, organism-based, Thyroid gland. The note with it: in vivo, 1 h. The essentials:
as §1

Data set [13] has as its system Rattus norvegicus. In words: Evaluated for the distribution of radioactivity in tissues of female Fischer rats heart after 30 minutes intravenous administration; dose/g, range 1.39-2.43. It counts as ADME, organism-based. Particulars: in vivo, 0.5 h.
Data set [14] deals with Rattus norvegicus. In words: Evaluated for the distribution of radioactivity in tissues of female Fischer rats heart after 5 minutes intravenous administration.; dose/g, range 2.20-2.97. It counts as ADME, organism-based. Particulars: in vivo.
Data set [15] deals with Rattus norvegicus. Nature of the data set: Evaluated for the distribution of radioactivity in tissues of female Fischer rats heart after 60 minutes intravenous administration; dose/g, range 1.93-3.58. It counts as ADME, organism-based. Particulars: in vivo, 1 h.
In data set [16] the test system is Rattus norvegicus. Nature of the data set: Evaluated for the distribution of radioactivity in tissues of female Fischer rats liver after 30 minutes intravenous administration; dose/g, range 1.51-2.23. Format: ADME, organism-based. The note with it: in vivo, 0.5 h.
Data set [17] relates to Rattus norvegicus. Nature of the data set: Evaluated for the distribution of radioactivity in tissues of female Fischer rats liver after 5 minutes intravenous administration; dose/g, range 3.12-4.56. Format: ADME, organism-based. The note with it: in vivo. In outline:
as §1

Data set [18] relates to Rattus norvegicus. Nature of the data set: Evaluated for the distribution of radioactivity in tissues of female Fischer rats lungs after 30 minutes intravenous administration; dose/g, range 0.83-1.21. Particulars: in vivo, 0.5 h. It counts as ADME, organism-based, Lung. In outline:
as §1

Data set [19] relates to Rattus norvegicus. Nature of the data set: Evaluated for the distribution of radioactivity in tissues of female Fischer rats liver after 60 minutes intravenous administration; dose/g, range 1.08-2.31. Format: ADME, organism-based. The note with it: in vivo, 1 h. The essentials: as §1
The subject of data set [20] is Rattus norvegicus. Nature of the data set: Evaluated for the distribution of radioactivity in tissues of female Fischer rats kidneys after 5 minutes intravenous administration; dose/g, range 4.78-9.72. It counts as ADME, organism-based, Kidney. Particulars: in vivo.
The test system of data set [21] is Rattus norvegicus. In words: Evaluated for the distribution of radioactivity in tissues of female Fischer rats kidneys after 60 minutes intravenous administration; dose/g, range 0.17-0.25. Format: ADME, organism-based, Kidney. Particulars: in vivo, 1 h.
The subject of data set [22] is Rattus norvegicus. Nature of the data set: Evaluated for the distribution of radioactivity in tissues of female Fischer rats thyroid after 60 minutes intravenous administration; dose/g, range 5-12. It counts as ADME, organism-based, Thyroid gland. The note with it: in vivo, 1 h. In outline: as §1
For data set [23], the system named is Rattus norvegicus. Nature of the data set: Evaluated for the distribution of radioactivity in tissues of female Fischer rats lungs after 5 minutes intravenous administration; dose/g, range 0.51-0.66. It counts as ADME, organism-based, Lung. Particulars: in vivo. In outline:
as §1

The subject of data set [24] is Rattus norvegicus. In words: Evaluated for the distribution of radioactivity in tissues of female Fischer rats lungs after 60 minutes intravenous administration; dose/g, range 0.28-0.33. It counts as ADME, organism-based, Lung. Particulars: in vivo, 1 h. In outline: as §1
Data set [25] deals with Rattus norvegicus. In words: Evaluated for the distribution of radioactivity in tissues of female Fischer rats blood after 30 minutes intravenous administration; dose/g, range 0.07-0.09. Format: ADME, organism-based. The note with it: in vivo, 0.5 h.
Data set [26] relates to Rattus norvegicus. In words: Evaluated for the distribution of radioactivity in tissues of female Fischer rats blood after 5 minutes intravenous administration; dose/g, range 0.10-0.14. It counts as ADME, organism-based. Particulars: in vivo.
The test system of data set [27] is Rattus norvegicus. In words: Evaluated for the distribution of radioactivity in tissues of female Fischer rats thyroid after 30 minutes intravenous administration; dose/g, range 4-7. The note with it: in vivo, 0.5 h. Format: ADME, organism-based, Thyroid gland. The essentials: as §1
In data set [28] the test system is Rattus norvegicus. Nature of the data set: Evaluated for the distribution of radioactivity in tissues of female Fischer rats thyroid after 5 minutes intravenous administration; dose/g, range 5-8. It counts as ADME, organism-based, Thyroid gland. Particulars: in vivo. The essentials:
as §1

Data set [29] relates to Rattus norvegicus. Nature of the data set: Evaluated for the distribution of radioactivity in tissues of female Fischer rats lungs after 30 minutes intravenous administration.; dose/g, range 0.34-0.47. Format: ADME, organism-based, Lung. Particulars: in vivo, 0.5 h. In outline: as §1
For data set [30], the system named is Rattus norvegicus. Nature of the data set: Evaluated for the distribution of radioactivity in tissues of female Fischer rats blood after 60 minutes intravenous administration; dose/g, range 0.08-0.09. It counts as ADME, organism-based. The note with it: in vivo, 1 h.
The test system of data set [31] is Rattus norvegicus. Nature of the data set: Evaluated for the distribution of radioactivity in tissues of female Fischer rats heart after 30 minutes intravenous administration; dose/g, range 0.95-1.44. Format: ADME, organism-based. Particulars: in vivo, 0.5 h.
For data set [32], the system named is Rattus norvegicus. Nature of the data set: Evaluated for the distribution of radioactivity in tissues of female Fischer rats kidneys after 30 minutes intravenous administration; dose/g, range 0.24-0.31. The note with it: in vivo, 0.5 h. It counts as ADME, organism-based, Kidney.
The test system of data set [33] is Rattus norvegicus. In words: Evaluated for the distribution of radioactivity in tissues of female Fischer rats heart after 5 minutes intravenous administration; dose/g, range 0.90-1.46. It counts as ADME, organism-based. The note with it: in vivo.
Data set [34] relates to Rattus norvegicus. Nature of the data set: Evaluated for the distribution of radioactivity in tissues of female Fischer rats heart after 60 minutes intravenous administration; dose/g, range 1.05-1.57. It counts as ADME, organism-based. The note with it: in vivo, 1 h.
Data set [35] concerns Rattus norvegicus. Nature of the data set: Evaluated for the distribution of radioactivity in tissues of female Fischer rats liver after 30 minutes intravenous administration; dose/g, range 2.30-3.12. Format: ADME, organism-based. Particulars: in vivo, 0.5 h.
For data set [36], the system named is Rattus norvegicus. Nature of the data set: Evaluated for the distribution of radioactivity in tissues of female Fischer rats liver after 5 minutes intravenous administration; dose/g, range 4.12-6.30. Format: ADME, organism-based. Particulars: in vivo. In outline: as §1

Take `CCCCCCCC[P+](C)(C)CCC/C=C/I.[I-]`: the Distribution in the data set with Rattus norvegicus [1] is listed as 5.15%; in the data set with Rattus norvegicus [2], 0.93%; in the data set on Rattus norvegicus [3], 17.54%; with Rattus norvegicus [4], 0.14%; in the data set on Rattus norvegicus [5], 1.18%; in the data set with Rattus norvegicus [6], 0.95%. The Distribution with Rattus norvegicus [7] was 0.22%; in the data set with Rattus norvegicus [8] it was 21%; in the data set with Rattus norvegicus [9] it was 16%; in the data set with Rattus norvegicus [10], 0.42%; with Rattus norvegicus [11], 7.51%; with Rattus norvegicus [12], 41%. In addition, the Distribution with Rattus norvegicus [13] is recorded as 1.95%; with Rattus norvegicus [14] it was 2.51%; in the data set on Rattus norvegicus [15], 2.73%; in the data set with Rattus norvegicus [16], 1.84%; in the data set with Rattus norvegicus [17] it was 3.72%; in the data set on Rattus norvegicus [18] it was 1.05%.

`CC[N+](CC)(CC)CCC/C=C/I.[I-]`: the Distribution is listed as 1.55% in the data set on Rattus norvegicus [19]; 7.46% in the data set with Rattus norvegicus [20]; 0.21% in the data set on Rattus norvegicus [21]; 9% in the data set with Rattus norvegicus [22]; 0.57% in the data set with Rattus norvegicus [23]; 0.29% with Rattus norvegicus [24]. For the same molecule, the Distribution was 0.08% in the data set with Rattus norvegicus [25]; 0.12% in the data set on Rattus norvegicus [26]; 5% with Rattus norvegicus [27]; 6% in the data set with Rattus norvegicus [28]; 0.39% in the data set with Rattus norvegicus [29]; 0.09% in the data set on Rattus norvegicus [30]. Further, the Distribution in the data set with Rattus norvegicus [31] was 1.11%; in the data set with Rattus norvegicus [32], 0.27%; in the data set with Rattus norvegicus [33], 1.12%; in the data set on Rattus norvegicus [34] it was 1.21%; in the data set on Rattus norvegicus [35], 2.76%; in the data set with Rattus norvegicus [36] it was 5.16%.

Values taken from ChEMBL document CHEMBL1122900, “Effects of alkyl and aryl substitution on the myocardial specificity of radioiodinated phosphonium, arsonium, and ammonium cations” (J Med Chem, 1985).
